Data published in ChEMBL document CHEMBL1127691, “Discovery, synthesis, and bioactivity of bis(heteroaryl)piperazines. 1. A novel class of non-nucleoside HIV-1 reverse transcriptase inhibitors” (J Med Chem, 1994).

Legend:
[1] = target: Human immunodeficiency virus type 1 reverse transcriptase (Human immunodeficiency virus 1) (UniProt Q72547); experiment: In vitro inhibitory activity against HIV-1 reverse transcriptase at 100 uM
How it was run: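 Recombinant HIV-1 RT (p51/p66 heterodimer, 90–95% pure, 0.0274 μM) with poly(rA) 10 μg/mL and (dT)10 primer 5 μg/mL; 8 μM α-35S-dTTP, 50 mM Tris-HCl pH 8.3, 10 mM MgCl2, 60 mM NaCl, 20 mM DTT, 0.05% NP-40. 37 °C, 15 min; TCA-precipitated label counted on filters. Percent inhibition at 100 μM, mean of at least two determinations.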

MT2 [2] = experiment: Effective antiviral dose required to block the spread of HIV-1 IIIb infection in MT-2 cells by monitoring the formation of syncytia; type: functional; conditions: Homo sapiens, read-out: ED50 (the source's name)
How it was run: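 MT-2 cells infected with HIV-1 IIIb at MOI 0.001, held at 37 °C in 5% CO2. Syncytium formation scored 4 days post-infection, at peak cytopathic effect. ED50 is the dose giving 50% reduction in syncytia; some values were estimated, and ">" means 50% was not reached at the top concentration.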

[3] = Selective index is the ratio of inhibitory concentrations of cellular DNA polymerase delta to HIV-1 reverse transcriptase
How it was run: (§1)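 Index = IC50 for cellular DNA polymerase α or δ divided by IC50 for HIV-1 RT. RT IC50 measured with recombinant RT and poly(rA):oligo(dT)10 template:primer.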

[4] = tested on: Human immunodeficiency virus 1; experiment: Effective antiviral dose required to block the spread of HIV-1D34 infection in human peripheral blood mononuclear cells; type: functional; conditions: read-out: ED50 (the source's name)
How it was run: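 PBMC (1 × 10^6 cells) infected with HIV-1 D34 inoculum containing 1 ng p24, cultured at 37 °C in 5% CO2. Replication read as supernatant p24 at day 4. ED50 = 50% effective antiviral dose, estimated in some cases.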

MT2 [5] = experiment: Tested for the drug concentration required to decrease HIV-1IIIb infected MT-2 cell viability compared to uninfected controls; type: functional; conditions: Homo sapiens
How it was run: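 MT-2 cells with HIV-1 IIIb (MOI 0.001), 4-day culture. Viability by trypan blue exclusion. CC50 is the concentration lowering viability relative to uninfected controls; mostly estimated.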

[6] = Selective index is the ratio of inhibitory concentrations of cellular DNA polymerase alpha to HIV-1 reverse transcriptase; how it was run: as §1
[7] = Tested for the drug concentration required to decrease […] infected human peripheral blood mononuclear cell viability compared to uninfected controls; type: functional
How it was run: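 Uninfected and HIV-1 D34-infected PBMC at 37 °C, 5% CO2. Viability taken from mitogen-stimulated cell proliferation. CC50 is the concentration lowering viability relative to uninfected controls; mostly estimated.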

SMILES | inhibition [1] | EC50 [4] | CC50 [7] | other results
CNC(=O)c1cccnc1N1CCN(C(=O)c2cc3ccccc3[nH]2)CC1 | 0% |  |  | 
COC(=O)c1cccnc1N1CCN(C(=O)c2cc3ccccc3[nH]2)CC1 | 82% |  |  | 
CCNc1cccnc1N1CCN(C(=O)c2cnc3ccccc3c2)CC1 | 14% |  |  | 
CCNc1cccnc1N1CCN(C(=O)c2cc3cc(F)ccc3[nH]2)CC1 | 93% | 0.001 µM |  | EC50 (MT2 [2]): < 0.3 µM; Selectivity index [3]: 1670; CC50 (MT2 [5]): > 27 µM; Selectivity index [6]: 220
COc1ccccc1N1CCN(C(=O)c2cc3ccccc3[nH]2)CC1 | 33% |  |  | 
CCOc1ccccc1N1CCN(Cc2cc(C)c(OC)c(C)c2)CC1 | 0% |  |  | 
CC(C)(C)C(=O)c1cccnc1N1CCN(C(=O)c2cc3ccccc3[nH]2)CC1 | 58% |  |  | 
CC(C)Nc1ccc(N2CCN(C(=O)c3ccc4[nH]ccc4c3)CC2)nc1 | 0% |  |  | 
CCNc1cccnc1N1CCN(C(=O)c2cc3ccccc3oc2=O)CC1 | 16% |  |  | 
CCN(CC)c1cccnc1N1CCN(C(=O)c2cc3ccccc3[nH]2)CC1 | 69% | 1 µM | > 10 µM | 
CCC(CC)Nc1cccnc1N1CCN(C(=O)c2cc3ccccc3[nH]2)CC1 | 82% | 0.1 µM | > 10 µM | 
COc1ccc(N2CCN(C(=O)c3cc4ccccc4[nH]3)CC2)c(OC)c1 | 7% |  |  | 
CCNc1cccnc1N1CCN(C(=O)c2nc3ccccc3[nH]2)CC1 | 69% | 10 µM | > 10 µM | 
CC(C)NCc1cccnc1N1CCN(C(=O)c2cc3ccccc3[nH]2)CC1 | 0% |  |  | 
CC(C)Nc1cc(F)ccc1N1CCN(C(=O)c2cc3ccccc3[nH]2)CC1 | 83% | 0.1 µM | > 10 µM | 
CC(C)Nc1ccccc1N1CCN(C(=O)c2cc3ccccc3[nH]2)CC1 | 87% |  |  | 
CCc1ccccc1N1CCN(C(=O)c2cc3ccccc3[nH]2)CC1 | 0% |  |  | 
CC(=O)Nc1cccnc1N1CCN(C(=O)c2cc3ccccc3[nH]2)CC1 | 0% | > 10 µM | > 100 µM | 
CC(C)(C)Nc1cccnc1N1CCN(C(=O)c2cc3cc(F)ccc3[nH]2)CC1 | 89% | 0.01 µM |  | EC50 (MT2 [2]): 0.23 µM; Selectivity index [3]: 1670; CC50 (MT2 [5]): > 23 µM; Selectivity index [6]: 233
CCNc1cccnc1N1CCN(C(=O)c2ccc[nH]2)CC1 | 87% | > 1 µM | > 100 µM | 
COc1c(C)cc(C(=O)N2CCN(c3ccccn3)CC2)cc1C | 5% | > 10 µM | > 100 µM | 
CCOc1ccccc1N1CCN(C(=O)c2cc(C)c(OC)c(C)c2)CC1 | 0% | > 1 µM | < 10 µM | 
O=C(c1cc2ccccc2[nH]1)N1CCN(c2ncccc2NCC2CC2)CC1 | 71% | 0.01 µM | > 100 µM | 

SMILES | inhibition [1] | EC50 [4] | CC50 [7] | other results
CCNc1cccnc1N1CCN(C(=O)c2cc3ccccc3s2)CC1 | 50% | 10 µM | ~100 µM | 
O=C(c1cc2ccccc2[nH]1)N1CCN(c2ncccc2[N+](=O)[O-])CC1 | 5% |  |  | 
CC(C)(C)NC(=O)c1cccnc1N1CCN(C(=O)c2cc3ccccc3[nH]2)CC1 | 50% |  |  | 
CC(C)Nc1ccc(F)cc1N1CCN(C(=O)c2cc3ccccc3[nH]2)CC1 | 77% | 0.1 µM | > 100 µM | 
COc1c(C)cc(C(=O)N2CCN(c3ncccc3NC(C)C)CC2)cc1C | 78% | 0.1 µM | > 10 µM | 
CCN(C(C)=O)c1cccnc1N1CCN(C(=O)c2cc3ccccc3[nH]2)CC1 | 8% |  |  | 
CCNc1cccnc1N1CCN(C(=O)c2cccc3cc[nH]c23)CC1 | 87% | 1 µM | > 100 µM | 
N#Cc1ccccc1N1CCN(C(=O)c2cc3ccccc3[nH]2)CC1 | 0% |  |  | 
CNc1cccnc1N1CCN(C(=O)c2cc3ccccc3[nH]2)CC1 | 85% | ~1 µM | > 10 µM | 
CCCNc1cccnc1N1CCN(Cc2cc(C)c(OC)c(C)c2)CC1 | 60% |  |  | 
CCNc1cccnc1N1CCN(C(=O)c2cc(C)c(OC)c(C)c2)CC1 | 69% | 1 µM | > 100 µM | 
N#Cc1cccnc1N1CCN(C(=O)c2cc3ccccc3[nH]2)CC1 | 5% |  |  | 
CCNc1cccnc1N1CCN(C(=O)c2cnccn2)CC1 | 0% |  |  | 
CCCNc1cccnc1N1CCN(C(=O)c2cc3ccccc3[nH]2)CC1 | 64% | 0.1 µM | > 100 µM | 
CCNc1cccnc1N1CCN(C(=O)c2ccc3ccccc3n2)CC1 | 0% |  |  | 
COc1ccc2[nH]c(C(=O)N3CCN(c4ncccc4NC(C)C)CC3)cc2c1 | 97% | 0.001 µM |  | EC50 (MT2 [2]): 0.3 µM; Selectivity index [3]: 8000; CC50 (MT2 [5]): > 25 µM; Selectivity index [6]: 1500
CC(=O)c1cccnc1N1CCN(C(=O)c2cc3ccccc3[nH]2)CC1 | 30% |  |  | 
CCNc1cccnc1N1CCN(C(=O)c2c[nH]c3ccccc23)CC1 | 22% |  |  | 
CCC(=O)c1cccnc1N1CCN(C(=O)c2cc3ccccc3[nH]2)CC1 | 40% |  |  | 
CCNc1cccnc1N1CCN(Cc2cc3ccccc3[nH]2)CC1 | 64% | 1 µM |  | 
O=C(c1cc2ccccc2[nH]1)N1CCN(c2ncccc2NCC(F)(F)F)CC1 | 40% | 1 µM | > 10 µM | 
CCNc1cccnc1N1CCN(C(=O)c2cc3cc(OC)ccc3[nH]2)CC1.CS(=O)(=O)O [ATEVIRDINE SULPHATE] | 92% | 0.001 µM |  | EC50 (MT2 [2]): < 0.2 µM; Selectivity index [3]: 1500; CC50 (MT2 [5]): > 20 µM; Selectivity index [6]: 200
CCNc1cccnc1N1CCN(C(=O)c2nc3ccccc3o2)CC1 | 0% |  |  | 

SMILES | inhibition [1] | EC50 [4] | CC50 [7] | other results
CCNc1cccc(N2CCN(C(=O)c3ccc4[nH]ccc4c3)CC2)n1 | 0% |  |  | 
CCNc1cccnc1N1CCN(C(=O)c2cccs2)CC1 | 60% | ~10 µM | > 100 µM | 
O=C(c1cc2ccccc2[nH]1)N1CCN(c2ncccc2NCc2ccccc2)CC1 | 14% |  |  | 
COc1c(C)cc(CN2CCN(c3ncccn3)CC2)cc1C | 0% |  |  | 
CC(C)C(=O)c1cccnc1N1CCN(C(=O)c2cc3ccccc3[nH]2)CC1 | 26% |  |  | 
CCOC(=O)c1cccnc1N1CCN(C(=O)c2cc3ccccc3[nH]2)CC1 | 68% |  |  | 
CCNc1cccnc1N1CCN(C(=O)c2ccc3ccccc3c2)CC1 | 74% | 10 µM | > 10 µM | 
CCC(C)Nc1cccnc1N1CCN(C(=O)c2cc3ccccc3[nH]2)CC1 (configuration not stated) | 95% | 0.01 µM | > 10 µM | 
CC(C)Nc1cnnc(N2CCN(C(=O)c3ccc4[nH]ccc4c3)CC2)c1 | 39% |  |  | 
CCNc1ccccc1N1CCN(C(=O)c2cc3ccccc3[nH]2)CC1 | 78% | 1 µM | > 100 µM | 
CCNc1cccnc1N1CCN(C(=O)c2cc3ccccc3o2)CC1 | 37% | 10 µM | > 10 µM | 
CCNc1cccnc1N1CCN(C(=O)c2ccc3[nH]ccc3c2)CC1 | 45% | ~10 µM | > 100 µM | 
CCNc1cccnc1N1CCN(C(=O)c2cc3c(C)c(OC)c(C)c(C)c3[nH]2)CC1 | 63% | > 10 µM | > 10 µM | 
CCOc1ccccc1N1CCN(C(=O)c2cc3ccccc3[nH]2)CC1 | 76% | > 1 µM | < 10 µM | 
COc1c(C)cc(CN2CCN(c3ncccc3NC(C)C)CC2)cc1C | 84% | 1 µM | ~10 µM | 
COc1c(C)cc(CN2CCN(c3ccccn3)CC2)cc1C | 0% | > 10 µM | > 100 µM | 
Cc1cn([C@H]2C[C@H](N=[N+]=[N-])[C@@H](CO)O2)c(=O)[nH]c1=O [ZIDOVUDINE] |  | 0.001 µM | 10 µM | EC50 (MT2 [2]): 0.07 µM; CC50 (MT2 [5]): 123 µM
CCNc1cccnc1N1CCN(C(=O)c2ccco2)CC1 | 39% | > 10 µM | > 100 µM | 
CCNc1cccnc1N1CCN(C(=O)c2cccc3[nH]ccc23)CC1 | 28% |  |  | 
CC(C)Nc1cc(C(F)(F)F)ccc1N1CCN(C(=O)c2cc3ccccc3[nH]2)CC1 | 22% | ~1 µM | > 10 µM | 
CCNc1cccnc1N1CCN(C(=O)c2nc3ccccc3s2)CC1 | 0% |  |  | 
Nc1cccnc1N1CCN(C(=O)c2cc3ccccc3[nH]2)CC1 | 20% | > 10 µM | > 100 µM | 
